Format in all cases: ADME, organism-based
What all share (parameters): dose 5 mg/kg, dosed compound name [14C]-apixaban, route oral
Settings in all cases: in vivo

Data set [1] has as its system Liver. The data set can be described thus: Biodistribution in male Sprague-Dawley rat liver at 5 mg/kg, po administered as single dose measured after 0.5 hrs. Summed up: (§1)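 [14C]apixaban (1.0 mg/mL, 20 μCi/mL) in 0.5% Tween 80 in Labrafil, given by oral gavage at 100 μCi/kg to male rats (225-252 g) fasted overnight through 4 h post-dose. One rat per time point. Carcasses frozen in hexane/dry ice and cut into 40 µm sagittal sections. QWBA read on phosphor plates against [14C]glucose standards, reported as µg eq/g. LLOQ 0.037 µg eq/g.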

Data set [2] concerns Rattus norvegicus. Description: Biodistribution in male Sprague-Dawley rat salivary gland at 5 mg/kg, po administered as single dose measured after 0.5 hrs.
Another data set has as its system Heart. The data set can be described thus: Biodistribution in male Sprague-Dawley rat heart at 5 mg/kg, po administered as single dose measured after 8 hrs. The procedure, abridged: as §1
In data set [3] the test system is Rattus norvegicus. The data set can be described thus: Biodistribution in male Sprague-Dawley rat kidney cortex at 5 mg/kg, po administered as single dose measured after 24 hrs.
For data set [4], the system named is Blood. Description: Biodistribution in female Sprague-Dawley rat blood at 5 mg/kg, po administered as single dose measured after 72 hrs. The procedure, abridged:
(§2)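 Quantitative whole-body autoradiography was run after a single 5 mg/kg (100 μCi/kg) oral gavage to fasted female or pregnant SD rats, one rat per time point. Carcasses were frozen in hexane/dry ice, and 40 µm sagittal sections were dried at −20°C for at least 48 h. Sections were exposed to a phosphor plate alongside [14C]glucose standards (0.001–6.5 µCi/g). Results are µg eq/g, with LLOQ 0.037 µg eq/g.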

In data set [5] the test system is Spleen. The data set can be described thus: Biodistribution in female Sprague-Dawley rat spleen at 5 mg/kg, po administered as single dose measured after 8 hrs. Summed up:
(§3)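 [¹⁴C]Apixaban given by oral gavage at 5 mg/kg (100 μCi/kg) in 0.5% Tween 80 in Labrafil (1.0 mg/mL dosing solution) to rats fasted overnight through 4 h post-dose. One rat per time point; carcass frozen in hexane/dry ice. Quantitative whole-body autoradiography used 40 µm sagittal sections and a phosphor imaging plate calibrated with [¹⁴C]glucose standards (0.001–6.5 μCi/g). Read-out in µg eq apixaban/g; LLOQ 0.037 μg eq/g.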

Data set [6] has as its system Rattus norvegicus. Description: Biodistribution in female Sprague-Dawley rat kidney cortex at 5 mg/kg, po administered as single dose measured after 8 hrs. Summed up:
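[14C]apixaban (20 μCi/mL in dosing solution) in 0.5% Tween 80 in Labrafil given by oral gavage to fasted female rats, 206-213 g, at 100 μCi/kg. One rat per time point was euthanized and snap-frozen. Sagittal 40 µm whole-body sections were read by QWBA phosphor imaging against [14C]glucose standards. Results are in µg eq apixaban/g, with LLOQ 0.037 μg eq/g.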

For another data set, the system named is Thymus. Description: Biodistribution in female Sprague-Dawley rat thymus at 5 mg/kg, po administered as single dose measured after 4 hrs. The procedure, abridged: as §3
In another data set the test system is Muscle tissue. Description: Biodistribution in female Sprague-Dawley rat muscle at 5 mg/kg, po administered as single dose measured after 4 hrs. Summed up: as §3
Data set [7] deals with Lung. The data set can be described thus: Biodistribution in male Sprague-Dawley rat lung at 5 mg/kg, po administered as single dose measured after 72 hrs. Summed up: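 Fasted male SD rats (225-252 g) each received one oral gavage dose of [14C]apixaban, 5 mg/kg (100 μCi/kg), in 0.5% Tween 80/Labrafil vehicle. One rat was killed per time point, from 0.5 to 168 h. Frozen carcasses were cut into 40 µm sagittal whole-body sections and read by QWBA phosphor imaging against [14C]glucose calibrants. Results are in µg apixaban eq/g; BLQ <0.037 µg eq/g.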

The test system of data set [8] is Lung. Description: Biodistribution in male Sprague-Dawley rat lung at 5 mg/kg, po administered as single dose measured after 1 hr. Summed up: as §1
Data set [9] has as its system Rattus norvegicus. The data set can be described thus: Biodistribution in male Sprague-Dawley rat bone marrow at 5 mg/kg, po administered as single dose measured after 8 hrs. The procedure, abridged: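 Fasted male rats, 225-252 g, received [14C]apixaban by single oral gavage at 100 μCi/kg in 0.5% Tween 80/Labrafil. One rat was killed per time point and the carcass frozen. Tissue radioactivity was quantified by QWBA (40 µm sagittal sections, phosphor plate, [14C]glucose calibration) as µg eq apixaban/g, with LLOQ 0.037 μg eq/g.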

The subject of data set [10] is Brain. Description: Biodistribution in pregnant Sprague-Dawley rat brain at 5 mg/kg, po administered as single dose measured after 24 hrs. The procedure, abridged:
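Fasted pregnant SD rats (n=6, 270-319 g) each received one oral gavage dose of [14C]apixaban, 5 mg/kg (100 μCi/kg), in 0.5% Tween 80/Labrafil. One rat was killed at each of 0.5, 1, 4, 8, 24 and 48 h. Carcasses were frozen in hexane/dry ice, cut into 40 µm sagittal sections, exposed to phosphor plates and quantified against [14C]glucose standards as µg eq/g. LLOQ was 0.037 µg eq/g.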

Data set [11] relates to Rattus norvegicus. The data set can be described thus: Biodistribution in pregnant Sprague-Dawley rat salivary gland at 5 mg/kg, po administered as single dose measured after 24 hrs. The procedure, abridged:
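Pregnant SD rats (270-319 g) were fasted overnight and given one oral gavage of 5 mg/kg (100 μCi/kg) in 0.5% Tween 80 in Labrafil. One rat was euthanized per time point (0.5, 1, 4, 8, 24, 48 h) and the carcass frozen. 40 µm sagittal sections were phosphor-imaged against [14C]glucose standards and results reported as µg eq/g; LLOQ 0.037 µg eq/g.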

Data set [12] has as its system Blood. The data set can be described thus: Biodistribution in female Sprague-Dawley rat blood at 5 mg/kg, po administered as single dose measured after 0.5 hrs. Summed up: as §3
Data set [13] concerns Rattus norvegicus. The data set can be described thus: Biodistribution in fetal kidney of pregnant Sprague-Dawley rat at 5 mg/kg, po administered as single dose measured after 48 hrs. The procedure, abridged:
as §2

Data set [14] deals with Blood. The data set can be described thus: Cmax in lactating Sprague-Dawley rat blood at 5 mg/kg, po administered as single dose. Summed up:
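Lactating SD rats received a single oral gavage of 5 mg/kg (108 μCi/kg) in 0.5% Tween 80/Labrafil. Three rats were sampled per time point at 0.5-24 h. Oxytocin was given sc 15 min before milking under anesthesia. Milk, blood and plasma were counted in duplicate by liquid scintillation for 10 min and expressed as apixaban equivalents.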

Data set [15] relates to Liver. Description: Biodistribution in female Sprague-Dawley rat liver at 5 mg/kg, po administered as single dose measured after 72 hrs. Summed up: as §2
Data set [16] has as its system Liver. Description: Biodistribution in female Sprague-Dawley rat liver at 5 mg/kg, po administered as single dose measured after 4 hrs. The procedure, abridged: as §2
Data set [17] concerns Spleen. Description: Biodistribution in pregnant Sprague-Dawley rat spleen at 5 mg/kg, po administered as single dose measured after 4 hrs.
Another data set concerns Pancreas. Description: Biodistribution in pregnant Sprague-Dawley rat pancreas at 5 mg/kg, po administered as single dose measured after 0.5 hrs.
The subject of data set [18] is Brain. Description: Biodistribution in pregnant Sprague-Dawley rat brain at 5 mg/kg, po administered as single dose measured after 1 hr.

Structures are written as SMILES.

In the case of `COc1ccc(-n2nc(C(N)=O)c3c2C(=O)N(c2ccc(N4CCCC[14C]4=O)cc2)CC3)cc1`, the Radiolabel recovery is 0.81 ugequiv/g in the data set with Liver [1]; 0.3 ugequiv/g in the data set on Rattus norvegicus [2]; 0.08 ugequiv/g in the data set with Heart; less than 0.037 ugequiv/g in the data set on Rattus norvegicus [3]; “Not detected assumed BLQ” in the data set on Blood [4]; 0.13 ugequiv/g in the data set with Spleen [5]. Moreover, the Radiolabel recovery in the data set on Rattus norvegicus [6] is reported as 0.42 ugequiv/g; with Thymus, 0.3 ugequiv/g; in the data set with Muscle tissue it was 0.29 ugequiv/g; in the data set with Lung [7], “Not detected assumed BLQ”; in the data set with Lung [8], 0.7 ugequiv/g; with Rattus norvegicus [9], 0.07 ugequiv/g. In addition, the Radiolabel recovery result is listed as “Not detected assumed BLQ” in the data set on Brain [10]; “Not detected assumed BLQ” in the data set on Rattus norvegicus [11]; 0.4 ugequiv/g in the data set on Blood [12]; “Not sampled as not visualised in autoradiograph” in the data set with Rattus norvegicus [13]; “Not detected assumed BLQ” with Liver [15]; 3.98 ugequiv/g in the data set with Liver [16]. Also, the values for the Radiolabel recovery with Spleen [17], with Pancreas and in the data set on Brain [18] were 0.47 ugequiv/g, 0.89 ugequiv/g and 0.06 ugequiv/g, respectively. In the data set on Blood [14], this compound came in with a Cmax of 514 ngequiv/g.

The values above are taken from ChEMBL document CHEMBL3525963, “Tissue distribution and elimination of [14C]apixaban in rats” (Drug Metab Dispos, 2011).
